According to paper PMC6467790 (Journal of medicinal chemistry, 2018):
“Also recorded” adds a separate entry of the source.

Columns and labels:
KDM5B [1] = test: AlphaLISA demethylase assay, KDM5B; format: biochemical, human; conditions: AlphaLISA IC50 values; recombinant catalytic domains, same enzyme concentration
KDM5A catalytic domain = test: Isothermal titration calorimetry, binding to KDM5A catalytic domain; design: species or system human; conditions: ITC
How it was run: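 Binding was measured by isothermal titration calorimetry with the KDM5A(1−588)ΔAP catalytic-domain construct (internal ARID and PHD1 deleted). KD was the read-out.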

PAMPA permeability assay = format: in vitro ADME; conditions: pH 7.4
BT474 cells [2] = test: IncuCyte live cell proliferation, BT474; format: cell-based, human
How it was run: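 BT474 cells were treated with test compound. Growth was followed by live-cell imaging every 4 h over 300 h, with percent confluence as the read-out.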

MCF7 = test: Bright-field microscopy of live cells, MCF7; format: cell-based, human; conditions: MCF7, 24 h; N73: between 5 and 10 μM
BT474 cells [3] = test: Cellular extract experiment, BT474 cells; format: in vitro ADME, human
BT474 cells [4] = test: Cellular H3K4me3 level in BT474 cells; format: cell-based, human
[5] = Stability in culture media; format: in vitro ADME; conditions: after 24 h
HEK293T = test: Bright-field microscopy of live cells, HEK293T; format: cell-based, human; conditions: 24 h, N73: between 5 and 10 μM
MDA-MB-231 = test: Bright-field microscopy of live cells, MDA-MB-231; format: cell-based, human; conditions: MDA-MB-231, 24 h; N73: between 5 and 10 μM
K562 cells = conditions: 10 nM; cited from earlier work
MCF7 cells [6] = test: Western blot of histone methylation levels in MCF7 cells; format: cell-based, human
How it was run: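 MCF7 cells were treated with test compound at the indicated concentrations, or 0.1% DMSO, for 30 or 48 h. Total cell lysates were analysed by Western blot with histone methylation antibodies.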

KDM4A = molecular target: T1, KDM4A (Homo sapiens, UniProt O75164); test: AlphaLISA demethylase assay, KDM4A; format: biochemical
T1 sequence (O75164 1-359 limits assumed): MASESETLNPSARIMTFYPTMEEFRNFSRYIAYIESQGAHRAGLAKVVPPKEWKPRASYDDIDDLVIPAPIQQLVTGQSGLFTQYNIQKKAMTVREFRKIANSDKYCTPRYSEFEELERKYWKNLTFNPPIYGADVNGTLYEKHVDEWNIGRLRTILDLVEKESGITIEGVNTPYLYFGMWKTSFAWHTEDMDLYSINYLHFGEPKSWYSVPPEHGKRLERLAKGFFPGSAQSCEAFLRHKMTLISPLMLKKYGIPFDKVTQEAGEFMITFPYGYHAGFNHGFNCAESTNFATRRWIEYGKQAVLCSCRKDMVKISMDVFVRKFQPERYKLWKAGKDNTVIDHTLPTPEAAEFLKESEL

KDM5A(1−739)ΔAP = molecular target: T2, KDM5A(1−739)ΔAP (Homo sapiens, UniProt P29375, DEL88-347); test: Promega Succinate-Glo demethylase assay; format: biochemical; conditions: for reversibility of inhibition after buffer exchange / dialysis: [E] = 5 μM, initial [I] = 100 μM, four times of buffer exchange; for dependence of inhibition of KDM5A on αKG concentration: three αKG concentrations (10, 100, 1000 μM), 20 min preincubation; for effect of preincubation with KDM5A on inhibition potency: with or without incubation for 20 min
T2 sequence (P29375 with tags, fused parts or gaps DEL88-347 limits assumed): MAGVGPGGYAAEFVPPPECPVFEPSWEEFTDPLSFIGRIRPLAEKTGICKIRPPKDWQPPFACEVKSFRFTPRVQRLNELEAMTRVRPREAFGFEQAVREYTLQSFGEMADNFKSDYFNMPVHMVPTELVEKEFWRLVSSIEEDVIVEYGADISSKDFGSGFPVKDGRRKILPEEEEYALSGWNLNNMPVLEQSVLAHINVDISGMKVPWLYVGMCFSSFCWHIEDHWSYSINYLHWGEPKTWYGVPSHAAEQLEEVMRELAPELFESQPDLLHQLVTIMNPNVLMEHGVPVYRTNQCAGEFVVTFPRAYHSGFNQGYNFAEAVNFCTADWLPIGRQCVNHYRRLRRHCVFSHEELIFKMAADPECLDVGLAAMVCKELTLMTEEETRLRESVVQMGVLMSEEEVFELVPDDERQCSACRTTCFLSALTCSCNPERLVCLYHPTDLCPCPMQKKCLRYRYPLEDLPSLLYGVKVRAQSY
How it was run: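 Succinate-Glo assay: KDM5A(1−739)ΔAP (0.8 μM) was preincubated 20 min with 2-fold serial dilutions of test compound. Reactions were started with αKG (10, 100 or 1000 μM) plus H3(1−24)K4me3 peptide (60 μM), in 10 μM (NH4)2Fe(SO4)2, 100 μM ascorbate, 50 mM HEPES pH 8.0 and 5% DMSO. They ran 10 min at ambient temperature (n = 3), then succinate detection reagents were added. IC50 came from a four-parameter fit.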

MCF7 cells [7] = test: Real-time RT-PCR of KDM5 target genes in MCF7 cells; format: cell-based, human; conditions: MCF7, 1 μM for 2 days
KDM5B [8] = conditions: cited from earlier work
KDM5A = test: ESI mass spectrometry of KDM5A with inhibitors; format: binding, human; conditions: KDM5A 50 μM, inhibitor 0.5 mM, 30 min, ambient temperature

CN1CCCC1CCOC(c1cc2nccc(C(=O)O)c2s1)c1ccccc1Cl (stereo not drawn) [N49, 2-((2-Chlorophenyl)(2-(1-methylpyrrolidin-2-yl)-ethoxy)methyl)thieno[3,2-b]pyridine-7-carboxylic Acid]
selectivity for KDM5B over KDM4A (KDM5B [1]): 7−8 fold | difference in binding affinity (KD) to KDM5A between N46 and N49 (KDM5A catalytic domain): approximately 2 fold

CC(C)OC(=O)c1ccnc2cc(C(OCCN3CCCCC3)c3cccc(N)c3)sc12 (stereo not drawn) [SI-5, Isopropyl 2-((3-Aminophenyl)(2-(piperidin-1-yl)-ethoxy)methyl)thieno[3,2-b]pyridine-7-carboxylate]
Papp at 30 min, 0.05 mM (PAMPA permeability assay): > 100 ×10⁻⁶ cm/s | growth inhibition (percent confluence) (BT474 cells [2]; BT474, highest concentration tested 28 μM): some growth inhibition at the highest concentration tested

CC(C)OC(=O)c1ccnc2cc(C(OCCN3CCCCC3)c3cccc(NC(=O)/C=C/CN(C)C)c3)sc12 (stereo not drawn) [N73, Isopropyl (E)-2-((3-(4-(Dimethylamino)but-2-enamido)phenyl)(2-(piperidin-1-yl)ethoxy)methyl)thieno[3,2-b]-pyridine-7-carboxylate]
cell killing / effect on cell growth (MCF7): noteworthy difference in cell killing | intracellular esterase-mediated conversion of ester N73 to acid N71 (BT474 cells [3]; 24 h): appeared to be inefficient | cell extract level of ester N73 relative to acid N71 (BT474 cells [3]; incubated 24 h, lysed): 100 fold | Papp at 30 min, 0.05 mM (PAMPA permeability assay): 10 to 100 ×10⁻⁶ cm/s | cellular H3K4me3 methylation levels (BT474 cells [4]; BT474, doses up to 5 μM, 48 h, immunocytochemistry): does not increase H3K4me3 level; also recorded: no impact on cellular H3K4me3 methylation levels | remained unchanged in culture media [5]: Approximately 80% | cell killing / effect on cell growth (HEK293T): noteworthy difference in cell killing | cell growth (percent confluence) (BT474 cells [2]; BT474, low doses, period of >12 days): do not affect cell growth | cell killing / effect on cell growth (MDA-MB-231): noteworthy difference in cell killing

CN(C)C/C=C/C(=O)Nc1cc2c(Nc3ccc(F)c(Cl)c3)ncnc2cc1O[C@H]1CCOC1 [Afatinib]
cytotoxicity for EGFR expressing K562 cells (K562 cells): complete cytotoxicity

CCOC(=O)CCNc1cc(N2CCc3ccccc3CC2)nc(-c2ccccn2)n1 [GSK-J4]
overall levels of H3K4me3 or H3K27me3 (MCF7 cells [6]; MCF7, same conditions tested): influences little of the overall levels of H3K4me3 or H3K27me3

Nc1cccc(C(OCCN2CCCCC2)c2cc3nccc(C(=O)O)c3s2)c1 (stereo not drawn) [N70, 2-((3-aminophenyl)(2-(piperidin-1-yl)ethoxy)-methyl)thieno[3,2-b]pyridine-7-carboxylic acid]
selectivity for KDM5B over KDM4A (KDM5B [1]): 7−8 fold | Papp at 30 min, 0.05 mM (PAMPA permeability assay): 10 to 100 ×10⁻⁶ cm/s | inhibition constants against KDM4A, N70 compared with N71 (KDM4A): about the same | reversibility of inhibition after buffer exchange / dialysis (KDM5A(1−739)ΔAP): could be reversed after dialysis; also recorded: removes the noncovalent modifying N70 from solution; also recorded: enzyme activity could be restored after buffer exchange | dependence of inhibition of KDM5A on αKG concentration (KDM5A(1−739)ΔAP): αKG-competitive inhibition; also recorded: dependent on αKG concentration | effect of preincubation with KDM5A on inhibition potency (KDM5A(1−739)ΔAP): insensitive

CCOC(=O)c1ccnc(CNCC(=O)N(CC)CCN(C)C)c1 [KDM5-C70]
increase of expression of STING, MT1F, and MT1H (MCF7 cells [7]): up to 6 fold | selectivity for the KDM5 family over KDM4A (KDM5B [8]): 10 × | cellular H3K4me3 levels (MCF7 cells [6]; MCF7, 1 μM): increase in cellular H3K4me3 levels | cellular H3K4me3 levels (BT474 cells [4]; BT474, 1 μM): increase in cellular H3K4me3 levels

CN(C)C/C=C/C(=O)Nc1cccc(C(OCCN2CCCCC2)c2cc3nccc(C(=O)O)c3s2)c1 (stereo not drawn) [N71, (E)-2-((3-(4-(Dimethylamino)but-2-enamido)-phenyl)(2-(piperidin-1-yl)ethoxy)methyl)thieno[3,2-b]pyridine-7-carboxylic Acid]
cell killing / effect on cell growth (MCF7): no effect on cell growth | covalent modification of KDM5A enzyme by mass spectrometry (KDM5A): covalently modified KDM5A enzyme completely | inhibition constants against KDM4A, N70 compared with N71 (KDM4A): about the same | dependence of inhibition of KDM5A on enzyme concentration (KDM5A(1−739)ΔAP): dependent on enzyme concentration | kinact/KI (KDM5A(1−739)ΔAP): ~8000 M⁻¹ s⁻¹ | IC50 value lower than that of N70 (KDM5A(1−739)ΔAP; 100 μM αKG concentration): ~ 50 fold | reversibility of inhibition after buffer exchange / dialysis (KDM5A(1−739)ΔAP): persisted even after dialysis; also recorded: does not perturb N71 complex with KDM5A; also recorded: no effect on the inhibition | dependence of inhibition of KDM5A on αKG concentration (KDM5A(1−739)ΔAP): no significant change to IC50 values with variation in αKG concentration; also recorded: did not appear to be sensitive to the αKG concentration | effect of preincubation with KDM5A on inhibition potency (KDM5A(1−739)ΔAP): increased inhibition potency | cell killing / effect on cell growth (HEK293T): no effect on cell growth | cell killing / effect on cell growth (MDA-MB-231): no effect on cell growth
